Kir21 inh: Kir2.1 (mouse) channel inhibition; P35561; HEK293-Kir2.1, FluxOR thallium flux fluorescence; active compounds read low; B-score at 10 µM; 310,000 compounds, 0.85% hits;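 active = fluorescence ratio B-score at or below minus 3 SD of library scores, with starting-brightness B-score within 2 SD, cut at about -4.2 in these data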;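 also: channel flux triggered by added potassium and thallium sulfate stimulus; B-score of peak minus minimum fluorescence over baseline after thallium stimulus; more negative B-score means stronger Kir2.1 block with less thallium influx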
hERG rescue: compounds protecting human hERG from proarrhythmic drug block | AID 1511 | activation (rescue from dofetilide block), less the hit threshold, % at 10 µM | 310,000 compounds, 0.51% hits | CHO-hERG, FluxOR thallium flux, dofetilide IC70 present | Q12809;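 active = activation above the mean of controls blocked by dofetilide plus 5 SD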;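 also: thallium influx through hERG after potassium depolarization seen as dye fluorescence rise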
KCNQ1 inh: human KCNQ1 channel inhibition. P51787. CHO-K1 KCNQ1, FluxOR thallium flux fluorescence; active compounds read high. B-score at 10 µM. 310,000 compounds, 1.3% hits. AID 2642;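 active = compounds whose thallium flux B-score, printed positive for inhibition, exceeds three library SD while starting fluorescence stays within three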;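 also: channel opened by potassium depolarization with thallium stimulus after 20 min compound exposure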
KCNQ1 pot: potentiators or activators of human KCNQ1 potassium channel | B-score at 10 µM | CHO-K1 KCNQ1, thallium flux FluxOR fluorescence; active compounds read high | P51787 | 310,000 compounds, 0.35% hits | AID 2648;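 active = fluorescence ratio B-score, a plate-corrected score, at least three library SD, with initial intensity B-score within 5 SD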
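Assay system: CHO-K1 cells stably expressing KCNQ1. Medium: assay buffer for compound exposure, DMSO matched across wells. Timing: 37 °C overnight plating, 90-min dark dye load, 20-min compound pretreatment. Signal: kinetic FluxOR fluorescence, 10 s baseline plus 110 s post-stimulus.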
KCNK3 block: human KCNK3 channel inhibition, primary screen | 340,000 compounds, 0.84% hits | O14649 | CHO-KCNK3 thallium flux, FluxOR fluorescence; active compounds read low | B-score at 10 µM;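 active = B-score under library mean minus 4 SD, starting fluorescence ratio at most library mean plus 5 SD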;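 also: more negative B-score means stronger inhibition of thallium flux through KCNK3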
Target sequence (O14649 whole entry, looked up): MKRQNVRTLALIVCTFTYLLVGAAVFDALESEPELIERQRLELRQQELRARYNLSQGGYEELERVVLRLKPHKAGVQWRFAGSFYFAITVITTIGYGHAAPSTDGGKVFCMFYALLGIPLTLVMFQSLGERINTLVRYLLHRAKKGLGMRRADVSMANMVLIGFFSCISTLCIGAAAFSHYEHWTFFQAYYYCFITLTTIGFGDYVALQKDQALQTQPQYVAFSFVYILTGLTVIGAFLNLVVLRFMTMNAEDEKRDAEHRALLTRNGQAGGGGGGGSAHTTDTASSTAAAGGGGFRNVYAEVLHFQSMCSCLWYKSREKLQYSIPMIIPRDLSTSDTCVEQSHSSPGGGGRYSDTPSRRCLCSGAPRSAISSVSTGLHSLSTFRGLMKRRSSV
KCNK9 block: blocks the human KCNK9 two-pore domain potassium channel. Q9NPC2. B-score at 10 µM. 310,000 compounds, 1.2% hits. HEK293 KCNK9, FluxOR thallium flux fluorescence; active compounds read low;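 active = ratio B-score over 3 SD below the library mean, with starting fluorescence within 5 SD of its mean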;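 also: negative B-score means less thallium flux so channel inhibition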
KCNK9 inh conf: human KCNK9 inhibitor confirmation | shares compounds with KCNK9 block | HEK293 KCNK9 cells, FluxOR thallium flux fluorescence | inhibition, % at 10 µM | 4,900 compounds, 43% hits | AID 492992;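 active = thallium signal inhibited by more than 5 SD of the compound-free buffer control wells, on both duplicate plates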;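 also: 0% = assay buffer control wells without compound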
Kir21 sel: mouse Kir2.1 off-target activity of KCNK9 modulators; shares compounds with KCNK9 block; Kir2.1 cells, FluxOR thallium flux fluorescence; inhibition, % at 10 µM; 4,900 compounds, 4% hits;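 active = thallium signal drop more than 5 SD beyond the mean of the no-compound control wells, seen in both duplicate plates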;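 also: signal is fluorescence rise after thallium addition divided by baseline fluorescence; plate controls were assay buffer only for no effect and full block by chlorpromazine control for full effect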
HEK293 Tl ctr: second counter-screen for KCNK9 modulators: effect in non-induced cells | shares compounds with KCNK9 block | non-induced KCNK9-HEK293, FluxOR thallium flux | inhibition, % at 10 µM | 4,900 compounds, 40% hits;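 active = thallium signal drop beyond 5 SD of the untreated control mean, on both duplicate plates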;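 also: plate controls were buffer only IC0 wells for no effect and SID17386958 at its maximal inhibitory level for full effect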
* = called active by the depositor; i = inactive; nt = not tested or not shown; ! = not confirmed by another sample. A selection: hits, their analogues and other compounds. The true share with any hit is near 3.7%.

SMILES	Kir21 inh	hERG rescue	KCNQ1 inh	KCNQ1 pot	KCNK3 block	KCNK9 block	KCNK9 inh conf	Kir21 sel	HEK293 Tl ctr
CC(=O)c1cccc(NC(=O)C(OC(=O)/C=C/c2ccc3c(c2)OCO3)c2ccccc2)c1 (stereo unspecified)	0.03	-15	i	i	i	-9.3*	24%*	i	i
Cc1ccccc1-c1nc2c(s1)CCc1onc(-c3ccc(Cl)cc3)c1-2	0.51	-9	i	i	i	i	nt	nt	nt
CCC1CCCCN1C(=O)COc1ccc(N(C)S(=O)(=O)c2ccc(C)cc2)cc1 (stereo unspecified)	-2.6	-16	i	i	i	i	nt	nt	nt
CCC(CC)NC(=O)CN1CCN(S(=O)(=O)c2cccs2)CC1	nt	nt	nt	nt	i	nt	nt	nt	nt
O=C(Nc1nnc(Cc2ccccc2)s1)c1ccco1	0.84	1	i	i	i	i	nt	nt	nt
COc1ccc(F)cc1S(=O)(=O)N1CCN(Cc2ccc3c(c2)OCO3)CC1	-1.8	-10	i	i	i	i	i	i	i
CCCCOc1cccc(C(=O)NC(=S)Nc2cccc(C(F)(F)F)c2)c1	-1.8	-5	i	i	i	i	i	i	i
CC(=O)N1[C@H](C)C=C[C@]1(Cc1ccccc1)C(=O)O	-2.4	-10	i	i	i	i	nt	nt	nt
COc1ccc(C(=O)NCCc2cc3c(OC)ccc(OC)c3[nH]c2=O)cc1OC	0.01	-14	i	i	i	i	nt	nt	nt
COc1ccc(C2NC(=O)CCC2[N+](=O)[O-])cc1OC (stereo unspecified)	-0.05	-9	i	i	i	-15*	i	i	i
Cc1cccc(C(=O)Nc2ccc(NC(=O)c3ccccc3)cc2)c1	0.11	-2	i	i	i	-11*	54%*	i	i
C=CCc1ccc(O)c(-c2cc(CC=C)ccc2O)c1	-4.1	-12	i	i	i	-17*	62%*	i	i
CCOc1cccc(CNc2ccc(O)cc2)c1OCc1ccc(Cl)cc1Cl	-0.05	-2	i	i	i	i	nt	nt	nt
CCCCN1C(=O)C(=O)N(CC(=O)Nc2cc(Cl)ccc2OC)C1=O	nt	nt	nt	nt	i	nt	nt	nt	nt
CCCOP(=O)(c1ccccc1)c1ccccc1	0.84	-5	i	i	i	i	nt	nt	nt
CC(C)(C)NCCOCCOc1ccccc1-c1ccccc1	-1.3	-11	i	i	i	i	nt	nt	nt
COc1ccc(C2=NNC(c3cc(Cl)cc4c3OCOC4)C2)c(O)c1 (stereo unspecified)	0.05	-12	i	i	nt	i	nt	nt	nt
O=C(Nn1c(O)c(C=C2N=c3ccccc3=N2)sc1=S)c1ccc(Cl)cc1	-1.9	-9	i	i	i	i	nt	nt	nt
Cc1ccc(C)c(N2CCN(C(=O)c3cc4sccc4n3C)CC2)c1	-0.09	-15	i	i	i	i	nt	nt	nt
Cc1ccccc1OCCn1cc(C(=S)N2CCCC2)c2ccccc21	-0.79	-7	i	i	i	-9.6*	i	i	30%*
CCO[C@@H]1OC(C(=O)NCc2ccccc2)=C[C@H](c2coc3ccccc3c2=O)[C@H]1CCCO	1.7	-14	i	i	i	i	nt	nt	nt
Cc1ccc(-c2csc(NC(=O)c3cccc(C)c3)c2C(=O)O)cc1	0.33	-9	i	i	i	i	i	i	i
O=C(O)c1ccc(Cl)c(S(=O)(=O)Nc2ccc(OCc3ccccc3)cc2)c1	-1	-6	i	i	i	i	nt	nt	nt
COc1ccc(/C=C/C(=O)Oc2ccc(C)c(C)c2)cc1OC	-0.05	-6	i	i	i	i	i	i	i
COc1ccc(CCC(=O)N2CCN(c3cccc(C)c3C)CC2)cc1	-2.1	-13	i	i	i	i	i	i	i
SMILES	Kir21 inh	hERG rescue	KCNQ1 inh	KCNQ1 pot	KCNK3 block	KCNK9 block	KCNK9 inh conf	Kir21 sel	HEK293 Tl ctr
CN(C)CCCCOc1ccccc1-c1ccccc1	-2.7	-9	i	i	i	i	nt	nt	nt
CCN(CC)CCNC(=O)C(Oc1ccccc1)Oc1ccccc1	-0.22	-8	i	i	i	i	nt	nt	nt
CCn1c2ccccc2c2cc(NC(=O)c3cccc(OC)c3)ccc21	-0.96	-20	i	i	i	-12*	43%*	i	36%*
CCOC(=O)Cc1c(C)nc2c(-c3ccccc3OC)c(C)nn2c1C	2.6	-7	i	i	i	i	i	i	i
Oc1ccc(N2CCN(c3ncnc4sc(-c5ccccc5)cc34)CC2)cc1	0.41	-6	i	i	i	i	nt	nt	nt
CC(NC(=O)c1ccc(F)cc1)C1CC2CCC1C2 (stereo unspecified)	-1.6	-6	i	i	i	i	nt	nt	nt
Cc1ccccc1OCc1n(CC(=O)OC2CC(C)CCC2C(C)C)c2ccccc2[n+]1C (stereo unspecified)	-15*	-30	8*!	i	-13*	-17*	70%*	78%*!	i
O=C(CCCOc1ccccc1)N1CCCc2ccccc21	-2.1	-4	i	i	i	i	nt	nt	nt
COc1ccc(/C=N\NC(=O)c2ccccc2F)cc1COc1ccc(F)cc1F	1.1	-10	i	i	i	i	nt	nt	nt
O=C(CN1CCN(C(=O)C2CCN(C(=O)/C=C/c3ccccc3)CC2)CC1)Nc1ccc(F)cc1	nt	nt	nt	nt	i	nt	nt	nt	nt
CCn1c(=S)sc2c(=O)n(CC(=O)Nc3cccc(OC)c3)c(C)nc21	0.51	-10	i	i	i	i	nt	nt	nt
O=C(/C=C1\NC2(CCCC2)Cc2ccccc21)C(=O)N/N=C/c1ccc(O)c(O)c1	-1.4	-17	i	i	i	-10*	48%*	i	30%*
CC(=O)Nc1cccc(C(=O)Nc2ccccc2N2CCOCC2)c1	-2.5	-12	i	i	i	i	nt	nt	nt
Cc1cccc2sc(NNC(=O)c3ccc(S(=O)(=O)N4CCc5ccccc5C4)cc3)nc12	0.03	-4	i	i	i	i	i	i	i
COCC(=O)NC1CCN(S(=O)(=O)c2ccc(C(=O)O)cc2)CC1	0.07	-10	i	i	i	i	nt	nt	nt
